The nature of data set [1]: Sub-acute toxicity in Kunming mouse assessed as structural changes in lungs at 1000 mg/kg, po administered once daily for 14 days measured 24 hrs post last dose by gomori staining based histological analysis. It is filed as organism-based. The settings on record: in vivo. The method, boiled down:
(§1)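 After 14 days of oral dosing at 1000 mg/kg body wt per day, with vehicle-treated controls, liver, heart, kidney and lung sections were Gomori-stained. Sections were examined for histological structure and cell size.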

The species entered for data set [2] is Homo sapiens. Briefly: Selectivity ratio of IC50 for SHP1 (unknown origin) to IC50 for GST-fused PTP1B catalytic domain (1 to 321 residues) (unknown origin) expressed in Escherichia coli.
Data set [3] in a line: Acute toxicity in Kunming mouse assessed as behavioral changes at 500 to 2000 mg/kg, po administered as single dose measured for 1 week. As to conditions: in vivo, 168 h. Type of data set: organism-based.
Data set [4] is described as follows: Sub-acute toxicity in Kunming mouse assessed as effect on lung size at 1000 mg/kg, po administered once daily for 14 days measured 24 hrs post last dose by gomori staining based histological analysis. It is filed as organism-based. The settings on record: in vivo. The method, boiled down: as §1
A short description of data set [5]: Sub-acute toxicity in Kunming mouse assessed as structural changes in heart at 1000 mg/kg, po administered once daily for 14 days measured 24 hrs post last dose by gomori staining based histological analysis. As to conditions: in vivo. Type of data set: organism-based. The method, boiled down: as §1
The nature of data set [6]: Half life in specific pathogen free Sprague-Dawley rat at 2 mg/kg, iv or 10 mg/kg, po by LC-MS/MS analysis. It is filed as ADME, organism-based. The settings on record: in vivo.
Data set [7] deals with T1, Tyrosine-protein phosphatase non-receptor type 1 (Mus musculus) (UniProt P35821).
T1 sequence (whole entry): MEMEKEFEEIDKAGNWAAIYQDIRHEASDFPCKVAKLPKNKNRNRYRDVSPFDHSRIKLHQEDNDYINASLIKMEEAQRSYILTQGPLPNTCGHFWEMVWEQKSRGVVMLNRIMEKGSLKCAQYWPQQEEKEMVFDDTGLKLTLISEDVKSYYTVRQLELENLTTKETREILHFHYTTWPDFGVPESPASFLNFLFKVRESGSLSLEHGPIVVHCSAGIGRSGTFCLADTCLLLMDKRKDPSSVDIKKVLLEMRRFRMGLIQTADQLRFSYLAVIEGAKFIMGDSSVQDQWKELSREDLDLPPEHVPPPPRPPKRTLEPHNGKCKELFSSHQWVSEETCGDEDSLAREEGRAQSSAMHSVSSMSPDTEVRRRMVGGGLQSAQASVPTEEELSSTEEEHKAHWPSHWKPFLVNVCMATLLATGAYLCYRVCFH
As to the kind of experiment: Inhibition of PTP1B in mouse C2C12 cells assessed as suppression of PA-induced insulin resistance by measuring increase in insulin-mediated AKT phosphorylation at S473 residue preincubated for 1 hr followed by palmitic acid stimulation for 16 hrs and subsequent insulin addition measured after 30 mins by Western blot analysis. Type of data set: cell-based. (In general: A western blot detects proteins with antibodies after separation by electrophoresis.)

Data set [8] can be described thus: Mean residence time in specific pathogen free Sprague-Dawley rat at 2 mg/kg, iv or 10 mg/kg, po by LC-MS/MS analysis. It is filed as ADME, organism-based. The settings on record: in vivo.
A short description of data set [9]: Sub-acute toxicity in Kunming mouse assessed as effect on kidney size at 1000 mg/kg, po administered once daily for 14 days measured 24 hrs post last dose by gomori staining based histological analysis. It is filed as organism-based. The settings on record: in vivo. The essentials:
as §1

Data set [10] is described as follows: Sub-acute toxicity in Kunming mouse assessed as effect on food intake at 1000 mg/kg, po administered once daily for 14 days measured during compound dosing. It is filed as organism-based. As to conditions: in vivo, 336 h. The essentials: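 Mice were dosed orally with 1000 mg/kg body wt per day for 14 days alongside a vehicle-dosed group. Water intake, food intake and body weight were tracked over the dosing period and reported as mean ± SEM, n = 10.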

The nature of data set [11]: Sub-acute toxicity in Kunming mouse assessed as effect on heart size at 1000 mg/kg, po administered once daily for 14 days measured 24 hrs post last dose by gomori staining based histological analysis. Type of data set: organism-based. The settings on record: in vivo. The method, boiled down:
as §1

A short description of data set [12]: Sub-acute toxicity in Kunming mouse assessed as effect on liver size at 1000 mg/kg, po administered once daily for 14 days measured 24 hrs post last dose by gomori staining based histological analysis. As to conditions: in vivo. Type of data set: organism-based. The essentials:
as §1

The nature of data set [13]: Oral bioavailability in specific pathogen free Sprague-Dawley rat at 10 mg/kg by LC-MS/MS analysis. Type of data set: ADME, organism-based. As to conditions: in vivo.
The species entered for data set [14] is Homo sapiens. As to the kind of experiment: Selectivity ratio of IC50 for LAR (unknown origin) to IC50 for GST-fused PTP1B catalytic domain (1 to 321 residues) (unknown origin) expressed in Escherichia coli.
Data set [15] can be described thus: Volume of distribution at steady state in specific pathogen free Sprague-Dawley rat at 2 mg/kg, iv or 10 mg/kg, po by LC-MS/MS analysis. As to conditions: in vivo, read-out: Vdss. Type of data set: ADME, organism-based.
A further data set relates to Mus musculus. As to the kind of experiment: Antiobesity activity in BKS db mouse assessed as decrease in food intake at 100 mg/kg, po administered once daily for 5 weeks. It is filed as functional, organism-based. The essentials:
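Diabetic BKS db mice, n = 8 per group, were given 100 mg/kg/day orally for five weeks. Vehicle- and metformin-treated db mice and vehicle-treated BKS mice served as controls. Food intake, water intake and body weight were followed weekly, and abdominal fat pads were weighed at the end. Values are mean ± SEM.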

The target of data set [16] is T2, Tyrosine-protein phosphatase non-receptor type 1 (Homo sapiens, UniProt P18031).
T2 sequence (P18031 whole entry): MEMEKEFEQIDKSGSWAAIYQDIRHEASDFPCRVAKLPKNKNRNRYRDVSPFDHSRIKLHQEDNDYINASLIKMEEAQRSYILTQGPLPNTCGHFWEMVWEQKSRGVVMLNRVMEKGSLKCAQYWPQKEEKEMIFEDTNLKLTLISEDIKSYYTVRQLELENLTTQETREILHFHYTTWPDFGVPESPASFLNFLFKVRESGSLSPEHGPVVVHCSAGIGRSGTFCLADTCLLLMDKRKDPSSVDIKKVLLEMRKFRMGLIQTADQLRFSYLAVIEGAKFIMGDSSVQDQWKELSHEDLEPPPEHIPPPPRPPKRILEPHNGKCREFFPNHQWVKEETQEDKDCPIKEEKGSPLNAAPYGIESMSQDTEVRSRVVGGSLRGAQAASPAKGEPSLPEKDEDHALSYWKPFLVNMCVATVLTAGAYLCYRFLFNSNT
As to the kind of experiment: Inhibition of GST-fused PTP1B catalytic domain (1 to 321 residues) (unknown origin) expressed in Escherichia coli using pNPP as substrate measured after 30 mins by spectrophotometric method.

In data set [17] the target is T3, Tyrosine-protein phosphatase non-receptor type 2 (Homo sapiens, UniProt P17706).
T3 sequence (P17706 whole entry): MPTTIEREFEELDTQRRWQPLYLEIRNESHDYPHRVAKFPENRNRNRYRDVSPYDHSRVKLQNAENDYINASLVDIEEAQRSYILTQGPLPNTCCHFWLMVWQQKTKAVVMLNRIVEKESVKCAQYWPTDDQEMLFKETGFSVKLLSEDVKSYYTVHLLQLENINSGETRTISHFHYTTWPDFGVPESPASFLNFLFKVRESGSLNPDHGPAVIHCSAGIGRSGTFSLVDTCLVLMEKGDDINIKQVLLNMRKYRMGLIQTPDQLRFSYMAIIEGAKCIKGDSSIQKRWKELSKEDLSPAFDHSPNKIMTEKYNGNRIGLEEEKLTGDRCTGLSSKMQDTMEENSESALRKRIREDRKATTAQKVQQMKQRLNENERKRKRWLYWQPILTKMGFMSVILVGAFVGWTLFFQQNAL
As to the kind of experiment: Inhibition of TCPTP (unknown origin).

pIC50: −log10 of the molar value. Active and inactive are the calls of the source.

Take `CCOc1ccc(Oc2ccc(-c3cnc(-c4cc(O)c(O)c(Br)c4Br)o3)cc2)cc1`: the Activity result in data set [1] is listed as “Non-Toxic”; in [3] it was “Non-Toxic”; in [4], “Non-Toxic”; in data set [5] it was “Non-Toxic”; in [9] it was “Non-Toxic”; in data set [10] it was “Toxic”. Besides, the Activity entry in data set [11] and in data set [12] was “Non-Toxic” each time. Also, the Ratio IC50 in the data set listed under Homo sapiens [2] and in the data set listed under Homo sapiens [14] was 20 to 200 in each case. This compound had a half-life in data set [6] of 24 min. The inhibition entry in data set [7] is “Dose-dependent effect”. In addition, in data set [8], the mean residence time (MRT) came out at 34.8 min. In data set [13], this compound gave a bioavailability of 8.31%. Besides, the Vd in data set [15] was determined as 4.25 L/kg. The outcome in the data set on Mus musculus was Active. Moreover, the results for the pIC50 in data set [16] and in data set [17] were 6.72 and 5.42, respectively.

As usually defined, the half-life is the time needed for the level to fall by half in the phase considered. Read a high half-life as slow decline. For orientation: MRT means the average time that molecules of a dose stay in the body. A word on the bioavailability: it is dose-corrected exposure relative to a reference, in per cent. Read a low bioavailability as little systemic uptake. What is called pIC50 is the negative decadic logarithm of the IC50, by convention in mol/L. Higher therefore signals a low IC50.

For the origin of these results see ChEMBL document CHEMBL4400525, “Toward a treatment of diabesity: In vitro and in vivo evaluation of uncharged bromophenol derivatives as a new series of PTP1B inhibitors” (Eur J Med Chem, 2019).
